Experimental data from ChEMBL document CHEMBL4411293, “Development of alkyl glycerone phosphate synthase inhibitors: Structure-activity relationship and effects on ether lipids and epithelial-mesenchymal transition in cancer cells” (Eur J Med Chem, 2019).
Blank lines part the entries; values can stand above or below the compound they belong to. Activity calls are given as the source filed them. The rule behind the calls is not given here.

Legend:
[1] = target: Alkyldihydroxyacetonephosphate synthase, peroxisomal (Homo sapiens) (UniProt O00116); test: Binding affinity to AGPS (unknown origin) assessed as change in melting temperature at 180 uM by ThermoFAD assay
Chain of Alkyldihydroxyacetonephosphate synthase, peroxisomal (Homo sapiens) (O00116 whole entry): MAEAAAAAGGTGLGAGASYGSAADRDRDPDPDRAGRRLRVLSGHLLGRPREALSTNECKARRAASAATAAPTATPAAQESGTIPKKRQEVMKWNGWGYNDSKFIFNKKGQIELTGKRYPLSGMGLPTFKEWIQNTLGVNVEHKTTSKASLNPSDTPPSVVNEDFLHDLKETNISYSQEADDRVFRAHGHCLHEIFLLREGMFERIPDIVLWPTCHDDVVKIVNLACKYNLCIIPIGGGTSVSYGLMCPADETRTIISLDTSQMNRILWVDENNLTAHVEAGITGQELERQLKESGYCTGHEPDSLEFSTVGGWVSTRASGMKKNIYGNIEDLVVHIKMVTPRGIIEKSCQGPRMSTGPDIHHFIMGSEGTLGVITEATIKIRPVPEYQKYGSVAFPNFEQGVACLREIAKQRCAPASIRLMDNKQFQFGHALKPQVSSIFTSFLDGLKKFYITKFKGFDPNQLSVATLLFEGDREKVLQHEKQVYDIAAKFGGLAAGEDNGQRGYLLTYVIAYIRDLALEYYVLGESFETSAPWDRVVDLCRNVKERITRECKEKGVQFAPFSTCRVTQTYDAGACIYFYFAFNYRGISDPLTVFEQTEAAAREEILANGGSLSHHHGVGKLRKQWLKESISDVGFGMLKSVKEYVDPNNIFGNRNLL
Procedure, shortened: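 ThermoFAD: 5 µM Cavia porcellus AGPS with 180 µM compound in 50 mM HEPES pH 7.5, 50 mM NaCl, 5% glycerol; heated 25–70 °C, FAD fluorescence read every 0.2 °C (excitation 485 nm) to give unfolding temperature shift; triplicate, SD within ±0.5 °C.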

[2] = target: Alkyldihydroxyacetonephosphate synthase, peroxisomal (Homo sapiens) (UniProt O00116); test: Inhibition of AGPS (unknown origin) using palmitoyl-DHAP as substrate in presence of [1-14C]hexadecanol by radioactivity based enzymatic assay
[3] = Antimigratory activity in human 231MFP cells at 500 uM after 8 hrs by transwell assay relative to control; type: functional
PC-3 [4] = test: Modulation of epithelial-mesenchymal transition in human PC3 cells assessed as upregulation of E-cadherin mRNA expression at 50 to 100 uM after 24 hrs by qRT-PCR analysis; type: functional, cell-based
Procedure, shortened: (§1)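 PC-3 and MDA-MB-231 cells in DMEM/10% FBS treated 24 h at 50 and 100 µM, DMSO vehicle as control; E-cadherin, Snail and MMP2 transcripts quantified by RT-PCR; mean of at least four independent experiments.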

MDA-MB-231 [5] = test: Modulation of epithelial-mesenchymal transition in human MDA-MB-231 cells assessed as upregulation of E-cadherin mRNA expression at 50 to 100 uM after 24 hrs by qRT-PCR analysis; type: functional, cell-based; procedure, shortened: as §1
PC-3 [6] = test: Modulation of epithelial-mesenchymal transition in human PC3 cells assessed as down regulation of snail mRNA expression at 50 to 100 uM after 24 hrs by qRT-PCR analysis; type: functional, cell-based; procedure, shortened: as §1
MDA-MB-231 [7] = test: Modulation of epithelial-mesenchymal transition in human MDA-MB-231 cells assessed as down regulation of snail mRNA expression at 50 to 100 uM after 24 hrs by qRT-PCR analysis; type: functional, cell-based; procedure, shortened: as §1
PC-3 [8] = test: Modulation of epithelial-mesenchymal transition in human PC3 cells assessed as down regulation of MMP2 mRNA expression at 50 to 100 uM after 24 hrs by qRT-PCR analysis; type: functional, cell-based; procedure, shortened: as §1
MDA-MB-231 [9] = test: Modulation of epithelial-mesenchymal transition in human MDA-MB-231 cells assessed as down regulation of MMP2 mRNA expression at 50 to 100 uM after 24 hrs by qRT-PCR analysis; type: functional, cell-based; procedure, shortened: as §1
[10] = Reduction in cell survival in human 231MFP cells; type: functional
[11] = Reduction in cell migration rate in human 231MFP cells; type: functional; design: scale not given: the % may be the effect or the level left
[12] = Down regulation of phospholipids in human 231MFP cells at 500 uM after 24 hrs by LC-MS/MS analysis relative to control; type: functional
Procedure, shortened: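 231MFP cells kept serum-free 24 h, then treated 24 h at 500 µM versus DMSO; lipids extracted in chloroform/methanol/PBS (2:1:1) with C12:0 dodecylglycerol and pentadecanoic acid internal standards; reverse-phase C5 LC, ESI triple-quadrupole MS/MS with SRM quantitation; mean ± SD.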

[13] = Antimigratory activity in human 231MFP cells at 500 uM after 6 hrs by transwell assay relative to control; type: functional
Procedure, shortened: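 Transwell chambers coated with collagen; 231MFP cells preincubated with compound or DMSO vehicle before seeding into serum-free migration assay; migration rate read after 6 h versus vehicle control; mean ± SD, n = 3–4 per group.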

[14] = Cytotoxicity against human 231MFP cells assessed as cell survival at 500 uM after 24 hrs by MTS assay relative to control; type: cell-based; conditions: read-out: Activity
Procedure, shortened: (§2)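 231MFP cells preincubated with compound (500 µM) or DMSO, then seeded into serum-free survival assay; survival read after 24 and 48 h relative to matched DMSO controls.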

[15] = Cytotoxicity against human 231MFP cells assessed as cell survival at 500 uM after 48 hrs by MTS assay relative to control; type: cell-based; conditions: read-out: Activity; procedure, shortened: as §2
[16] = Cytotoxicity against human MeT-5A cells at 100 uM after 24 hrs by MTS assay; type: cell-based
Procedure, shortened: (§3)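 Cells seeded at 20x10^3 per well; compound added 24 h later at 50, 100 or 250 µM; after further 24 h MTS reagent added and absorbance read at 490 nm; PC-3 and MDA-MB-231 in DMEM, MeT5A in M199, each with 10% FBS, 37 °C, 5% CO2; three independent experiments, 8 measurements total, mean ± SEM.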

[17] = Cytotoxicity against human MeT-5A cells at 250 uM after 24 hrs by MTS assay; type: cell-based; procedure, shortened: as §3
PC-3 [18] = test: Antiproliferative activity against human PC3 cells at 100 uM after 24 hrs by MTS assay; type: functional, cell-based; procedure, shortened: as §3
MDA-MB-231 [19] = test: Antiproliferative activity against human MDA-MB-231 cells at 100 uM after 24 hrs by MTS assay; type: functional, cell-based; procedure, shortened: as §3
PC-3 [20] = test: Antiproliferative activity against human PC3 cells at 250 uM after 24 hrs by MTS assay; type: functional, cell-based; procedure, shortened: as §3
MDA-MB-231 [21] = test: Antiproliferative activity against human MDA-MB-231 cells at 250 uM after 24 hrs by MTS assay; type: functional, cell-based; procedure, shortened: as §3
MDA-MB-231 [22] = test: Modulation of epithelial-mesenchymal transition in human MDA-MB-231 cells transfected with AGPS-siRNA assessed as upregulation of E-cadherin mRNA expression at 100 uM after 24 hrs by qRT-PCR analysis; type: functional, cell-based
Procedure, shortened: (§4)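 MDA-MB-231 cells transfected with AGPS siRNAs (100 pmol total, RNAiMAX) or scramble; 24 h later given compound at 100 µM final or DMSO without detaching, harvested 24 h after that; AGPS, E-cadherin, Snail and MMP2 transcripts by RT-PCR; mean of five independent experiments.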

MDA-MB-231 [23] = test: Modulation of epithelial-mesenchymal transition in human MDA-MB-231 cells transfected with AGPS-siRNA assessed as down regulation of snail mRNA expression at 100 uM after 24 hrs by qRT-PCR analysis; type: functional, cell-based; procedure, shortened: as §4
MDA-MB-231 [24] = test: Modulation of epithelial-mesenchymal transition in human MDA-MB-231 cells transfected with AGPS-siRNA assessed as down regulation of MMP2 mRNA expression at 100 uM after 24 hrs by qRT-PCR analysis; type: functional, cell-based; procedure, shortened: as §4

ΔTm [1]: 3 °C
Compound: C[C@H](CC(=O)NCc1ccc2[nH]c(=O)[nH]c2c1)c1c(F)cccc1F

ΔTm [1]: 3.5 °C
Compound: CC(CC(=O)NCc1ccc2[nH]c(=O)[nH]c2c1)c1ccc(F)cc1F (stereo unspecified)

ΔTm [1]: 6 °C
Compound: CC(CC(=O)NCc1ccc2[nH]c(=O)[nH]c2c1)c1c(F)cccc1F (single isomer, unassigned; (+))

ΔTm [1]: 0 °C
Compound: CC(CC(=O)Nc1ccc2[nH]c(=O)[nH]c2c1)c1c(F)cccc1F (stereo unspecified)

ΔTm [1]: 1 °C
inhibition [2]: inactive
Compound: CC(C(=O)NCc1ccc2[nH]c(=O)[nH]c2c1)c1c(F)cccc1F (stereo unspecified)

ΔTm [1]: 0 °C
Compound: O=C(CCc1ccccc1F)NCc1ccc2[nH]c(=O)[nH]c2c1

ΔTm [1]: 3 °C
Compound: CC(CC(=O)NCc1ccc2[nH]c(=O)[nH]c2c1)c1cccc(F)c1 (stereo unspecified)

ΔTm [1]: 3.5 °C
Compound: CC(CC(=O)NCc1ccc2[nH]c(=O)[nH]c2c1)c1ccccc1F (stereo unspecified)
Activity [3]: 48%
Activity (PC-3 [4]): Active
Activity (MDA-MB-231 [5]): Active
Activity (PC-3 [6]): Active
Activity (MDA-MB-231 [7]): Active
Activity (PC-3 [8]): Active
Activity (MDA-MB-231 [9]): Active
Activity [10]: 50%
Activity [11]: 48%

ΔTm [1]: 5 °C
inhibition [2]: Active
Compound: CC(CC(=O)NCc1ccc2[nH]c(=O)[nH]c2c1)c1c(F)cccc1F (stereo in doubt; 2i) [listing 2 of 2 here]
Activity (PC-3 [18]): inactive
Activity (MDA-MB-231 [19]): inactive
Activity (PC-3 [20]): Active
Activity (MDA-MB-231 [21]): Active
Activity (PC-3 [4]): Active
Activity (MDA-MB-231 [5]): Active
Activity (PC-3 [6]): Active
Activity (MDA-MB-231 [7]): Active
Activity (PC-3 [8]): Active
Activity (MDA-MB-231 [9]): Active
Activity (MDA-MB-231 [22]): Active
Activity (MDA-MB-231 [23]): Active
Activity (MDA-MB-231 [24]): Active

ΔTm [1]: 3 °C
Compound: CC(Cc1ccccc1F)C(=O)NCc1ccc2[nH]c(=O)[nH]c2c1 (stereo unspecified)

More lines, now with the values behind:

Compound: CCC(CC(=O)NCc1ccc2[nH]c(=O)[nH]c2c1)c1ccccc1F (stereo unspecified)
ΔTm [1]: 1 °C

Compound: CC(CC(=O)NCc1ccc2[nH]c(=O)[nH]c2c1)c1ccc(F)cc1 (stereo unspecified)
ΔTm [1]: 4 °C

Compound: COc1ccccc1C(C)CC(=O)NCc1ccc2[nH]c(=O)[nH]c2c1 (stereo unspecified)
ΔTm [1]: 0 °C

Compound: C/C(=C\c1ccccc1F)C(=O)NCc1ccc2[nH]c(=O)[nH]c2c1
ΔTm [1]: 2 °C

Compound: CC(CC(=O)NCc1ccc2[nH]c(=O)[nH]c2c1)c1ccccc1 (stereo unspecified)
ΔTm [1]: 1.5 °C

Compound: C/C(=C\C(=O)NCc1ccc2[nH]c(=O)[nH]c2c1)c1ccccc1F
ΔTm [1]: 0 °C

Compound: CC(CC(=O)NCc1ccc2[nH]c(=O)[nH]c2c1)c1ccccc1Cl (stereo unspecified)
ΔTm [1]: 3.5 °C

Compound: CC(CC(=O)NCc1ccc2[nH]c(=O)[nH]c2c1)c1c(F)cccc1F (stereo in doubt; 2i) [listing 1 of 2 here]
Activity [12]: 50 - 70%
Activity [13]: 78%
viability at 24 h, 500 µM [14]: 44%
viability at 48 h, 500 µM [15]: 57%
Activity [16]: Non-Toxic
Activity [17]: Non-Toxic

Compound: CC(CC(=O)NCc1ccc2ncc(=O)[nH]c2c1)c1c(F)cccc1F (stereo unspecified)
ΔTm [1]: 0 °C

Compound: Cc1ccccc1C(C)CC(=O)NCc1ccc2[nH]c(=O)[nH]c2c1 (stereo unspecified)
ΔTm [1]: 3 °C

Compound: CC(CC(=O)NCc1ccc2[nH]c(=O)[nH]c2c1)c1ccccc1Br (stereo unspecified)
ΔTm [1]: 3.5 °C

Compound: CC(CC(=O)NCc1ccc2[nH]cnc2c1)c1c(F)cccc1F (stereo unspecified)
ΔTm [1]: 0 °C
inhibition [2]: inactive
Activity (PC-3 [4]): inactive
Activity (MDA-MB-231 [5]): inactive
Activity (PC-3 [6]): inactive
Activity (MDA-MB-231 [7]): inactive
Activity (PC-3 [8]): inactive
Activity (MDA-MB-231 [9]): inactive

Compound: O=C(CC(c1ccccc1)c1ccccc1F)NCc1ccc2[nH]c(=O)[nH]c2c1 (stereo unspecified)
ΔTm [1]: 0 °C
inhibition [2]: inactive

Compound: O=C(/C=C/c1ccccc1F)NCc1ccc2[nH]c(=O)[nH]c2c1
ΔTm [1]: 0 °C
